Test results: ChEMBL document CHEMBL5579848, “Isothiocyanate-Corticosteroid Conjugates against asthma: Unity makes strength” (Eur J Med Chem, 2024)
Converted amounts (≈) assume the structure as drawn. The source made the active and inactive calls. The rule behind the calls is not given here.

Tests used:
[1] = Half life in simulated gastric fluid at pH 1.2 in absence of pepsin at 100 uM incubated at 37 degreeC up to 24 hrs by UPHLC analysis; assay type: ADME; conditions: simulated gastric fluid without pepsin
In short: (§1)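 A 10 mM DMSO stock was diluted to 100 μM in PBS (pH 7.4, 50 mM) or pepsin-free SGF (pH 1.2) and held at 37 ± 0.5 °C for 24 h. Timed aliquots were quantified by reverse-phase UHPLC-DAD against calibration curves (1.56–100 ppm), tracking the parent compound plus aminoacetate and corticosteroid metabolites. Pseudo-first-order t1/2 was calculated; n = 3.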

[2] = Half life in PBS at pH 7.4 at 100 uM incubated at 37 degreeC up to 24 hrs by UPHLC analysis; assay type: ADME; in short: as §1
Albumin [3] = molecular target: T1, Albumin (Bos taurus, UniProt P02769); assay: Half life in 3% bovine serum albumin at 200 uM incubated up to 4 hrs by UHPLC analysis; assay type: ADME; conditions: cattle, 3% bovine serum albumin solution
T1 sequence (P02769 whole entry): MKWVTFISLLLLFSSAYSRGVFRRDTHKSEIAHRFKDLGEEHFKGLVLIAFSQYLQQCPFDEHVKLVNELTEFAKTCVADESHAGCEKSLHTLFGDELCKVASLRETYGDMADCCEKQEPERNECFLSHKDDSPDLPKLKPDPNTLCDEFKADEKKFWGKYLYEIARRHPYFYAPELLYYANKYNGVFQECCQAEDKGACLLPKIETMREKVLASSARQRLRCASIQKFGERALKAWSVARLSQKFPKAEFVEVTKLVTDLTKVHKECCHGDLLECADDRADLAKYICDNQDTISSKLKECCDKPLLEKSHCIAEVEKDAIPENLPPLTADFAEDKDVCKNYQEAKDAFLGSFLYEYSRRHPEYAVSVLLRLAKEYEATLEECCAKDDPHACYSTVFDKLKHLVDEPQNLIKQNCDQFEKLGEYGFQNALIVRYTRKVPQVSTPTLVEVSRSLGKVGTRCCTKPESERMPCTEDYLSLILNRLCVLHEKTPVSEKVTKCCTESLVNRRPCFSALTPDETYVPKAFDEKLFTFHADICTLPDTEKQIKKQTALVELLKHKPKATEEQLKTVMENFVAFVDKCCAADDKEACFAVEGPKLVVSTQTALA
In short: (§2)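 A 10 mM DMSO stock was diluted to 200 μM in 3 % BSA in PBS and incubated at 37 ± 0.5 °C for up to 4 h. Timed samples were deproteinized with an equal volume of acetonitrile/0.1 % TFA, centrifuged, filtered and quantified by UHPLC. Results are given as pseudo-first-order t1/2 or % parent remaining at 10 min; n ≥ 3.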

[4] = Solubility of compound in simulated gastric fluid at pH 1.2 in absence of pepsin at 5 mg incubated at 25 degreeC for 6 hrs by UHPLC analysis; assay type: ADME; conditions: simulated gastric fluid without pepsin
In short: (§3)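 Solid compound (5 mg) was shaken in 1 mL water, PBS (pH 7.4, 50 mM) or pepsin-free SGF (pH 1.2) for 6 h at 25 °C. Suspensions were filtered (0.45 μm) and the filtrate quantified by UHPLC, reported in mg/L; triplicate, mean values.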

[5] = Solubility of compound in PBS at pH 7.4 at 5 mg incubated at 25 degreeC for 6 hrs by UHPLC analysis; assay type: physicochemical; in short: as §3
[6] = Solubility of compound in water at 5 mg incubated at 25 degreeC for 6 hrs by UHPLC analysis; assay type: physicochemical; in short: as §3
[7] = Induction of H2S release in PBS at pH 7.4 at 100 uM measured after 30 mins by free radical analyzer; assay type: physicochemical; conditions: buffer, pH 7.4, 0.5 h
In short: (§4)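 An H2S-selective mini-electrode was equilibrated in PBS pH 7.4, and compound was added to 100 μM final (1 % DMSO). Amperometric current was recorded for 30 min, with or without L-cysteine 4 mM added 10 min before. Current was converted to H2S using NaHS calibration (1–10 µM, pH 4.0); mean ± SEM.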

[8] = Induction of H2S release in PBS at pH 7.4 at 100 uM pretreated with L-Cys for 10 mins followed by compound addition and measured after 30 mins by free radical analyzer; assay type: physicochemical; conditions: buffer, pH 7.4, 0.5 h; in short: as §4
RBL-2H3 [9] = assay: Cytotoxicity against rat RBL-2H3 cells assessed as reduction cell viability at 100 uM after 24 hrs by WST assay; assay type: toxicity, cell-based; conditions: rbl-2h3, 24 h
In short: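 RBL-2H3 cells were grown in MEM with 10 % FBS, 10^4 cells/well, and attached for 24 h. They were then exposed 24 h to 100 μM compound (final) or 0.1 % DMSO. WST-1 (1:10) was added for 60 min at 37 °C and absorbance read at 450 nm. Viability is expressed as % of vehicle; mean ± SEM.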

Albumin [10] = molecular target: T1, Albumin; assay: Stability in 3% bovine serum albumin assessed as parent compound remaining at 200 uM incubated at 37 degreeC for 10 mins by UHPLC analysis; assay type: ADME; conditions: cattle, 3% bovine serum albumin solution, read-out: Stability; in short: as §2
RBL-2H3 [11] = assay: Inhibition of mast cell degranulation in DNP-HSA antigen sensitized rat RBL-2H3 cells assessed as reduction in beta-hexoaminosidase release at 100 uM preincubated for 5 mins followed by DNP addition and measured after 1 hr by multiplate reader; assay type: functional, cell-based; conditions: time 65.0 min
In short: (§5)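 RBL-2H3 cells (72×10^3/well) were sensitized overnight with anti-DNP IgE 0.50 µg/ml, then moved to phenol-free DMEM with 1 mg/ml BSA. Cells were preincubated 5 min at 37 °C with 0.1 % DMSO, cromolyn 1 mM or compound 100 μM, then challenged with DNP-HSA 10 ng/ml. After 1 h, supernatant was incubated 1 h with 1.4 mM p-nitrophenyl-N-acetyl-β-D-glucosaminide (citrate pH 4.2), stopped with Trizma pH 9.4, and read at 405 nm.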

Mus musculus [12] = assay: Anti-asthmatic activity in OVA-induced ip dosed female BALB/c mouse model assessed as inhibition of bronchial hyperreactivity administered 30 min prior to every ovalbumin challenge on day 0 and 7 and measured after 21 days by isometric force transducer analysis; assay type: functional, organism-based; conditions: dose 1-2 mg/kg, time 21.0 day
In short: (§6)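 Female BALB/c mice (20 g, 8 weeks) sensitized s.c. with 100 μg ovalbumin adsorbed to 13.3 mg aluminum hydroxide gel (0.4 ml) on days 0 and 7; saline controls. Test agent (1–2 mg/kg, or equimolar 3,51 × 10^-6 mol) or vehicle given ip 30 min before each OVA dose. Killed day 21 by enflurane overdose; lungs, bronchi, blood collected.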

Mus musculus [13] = assay: Anti-asthmatic activity in OVA-induced female BALB/c mouse model assessed as reduction in alpha-SMA positive muscle layers at 1 to 2 mg/kg, ip for 30 min before every ovalbumin challenge on day 0 and 7 and measured after 21 days by immunohistochemical staining based microscopic analysis; assay type: functional, organism-based; conditions: dose 1-2 mg/kg, time 21.0 day; in short: as §6
Mus musculus [14] = assay: Anti-asthmatic activity in OVA-induced female BALB/c mouse model assessed as reduction in cell infiltration at 1 mg/kg, ip for 30 min before every ovalbumin challenge on day 0 and 7 and measured after 21 days by H and E staining based microscopic analysis; assay type: functional, organism-based; conditions: time 21.0 day; in short: as §6
Mus musculus [15] = assay: Anti-asthmatic activity in OVA-induced female BALB/c mouse model assessed as reduction in thickening of airway smooth muscle layer at 1 mg/kg, ip for 30 min before every ovalbumin challenge on day 0 and 7 and measured after 21 days by H and E staining based microscopic analysis; assay type: functional, organism-based; conditions: time 21.0 day; in short: as §6
Mus musculus [16] = assay: Anti-asthmatic activity in OVA-induced female BALB/c mouse model assessed as reduction in detachment of the lamina propria at 1 mg/kg, ip for 30 min before every ovalbumin challenge on day 0 and 7 and measured after 21 days by H and E staining based microscopic analysis; assay type: functional, organism-based; conditions: time 21.0 day; in short: as §6
Mus musculus [17] = assay: Anti-asthmatic activity in OVA-induced female BALB/c mouse model assessed as reduction in cell infiltration at 2 mg/kg, ip for 30 min before every ovalbumin challenge on day 0 and 7 and measured after 21 days by H and E staining based microscopic analysis; assay type: functional, organism-based; conditions: time 21.0 day; in short: as §6
Mus musculus [18] = assay: Anti-asthmatic activity in OVA-induced female BALB/c mouse model assessed as reduction in thickening of airway smooth muscle layer at 2 mg/kg, ip for 30 min before every ovalbumin challenge on day 0 and 7 and measured after 21 days by H and E staining based microscopic analysis; assay type: functional, organism-based; conditions: time 21.0 day; in short: as §6
Mus musculus [19] = assay: Anti-asthmatic activity in OVA-induced female BALB/c mouse model assessed as reduction in detachment of the lamina propria at 2 mg/kg, ip for 30 min before every ovalbumin challenge on day 0 and 7 and measured after 21 days by H and E staining based microscopic analysis; assay type: functional, organism-based; conditions: time 21.0 day; in short: as §6
Mus musculus [20] = assay: Anti-asthmatic activity in OVA-induced female BALB/c mouse model assessed as reduction in IgE level in plasma at 2 mg/kg, ip for 30 min before every ovalbumin challenge on day 0 and 7 and measured after 21 days by ELISA; assay type: functional, organism-based; conditions: time 21.0 day; in short: as §6
Mus musculus [21] = assay: Anti-asthmatic activity in OVA-induced ip dosed female BALB/c mouse model assessed as reduction in pulmonary IL-13 level administered for 30 min before every ovalbumin challenge on day 0 and 7 and measured after 21 days by ELISA; assay type: functional, organism-based; conditions: dose 1-2 mg/kg, time 21.0 day; in short: as §6
Mus musculus [22] = assay: Anti-asthmatic activity in OVA-induced female BALB/c mouse model assessed as reduction in alpha-SMA positive muscle layers at 3.512 x 10^-6M, ip for 30 min before every ovalbumin challenge on day 0 and 7 and measured after 21 days by immunohistochemical staining based microscopic analysis; assay type: functional, organism-based; conditions: dose 3.512 10^-6M, time 21.0 day; in short: as §6
Mus musculus [23] = assay: Anti-asthmatic activity in OVA-induced female BALB/c mouse model assessed as restoration of structure of alveolar septa at 3.512 x 10^-6M, ip for 30 min before every ovalbumin challenge on day 0 and 7 and measured after 21 days by H and E staining based microscopic analysis; assay type: functional, organism-based; conditions: dose 3.512 10^-6M, time 21.0 day; in short: as §6
Mus musculus [24] = assay: Anti-asthmatic activity in OVA-induced female BALB/c mouse model assessed as restoration of structure of bronchial epithelium at 3.512 x 10^-6M, ip for 30 min before every ovalbumin challenge on day 0 and 7 and measured after 21 days by H and E staining based microscopic analysis; assay type: functional, organism-based; conditions: dose 3.512 10^-6M, time 21.0 day; in short: as §6
Mus musculus [25] = assay: Anti-asthmatic activity in OVA-induced female BALB/c mouse model assessed as restoration of structure of airway smooth muscle at 3.512 x 10^-6M, ip for 30 min before every ovalbumin challenge on day 0 and 7 and measured after 21 days by H and E staining based microscopic analysis; assay type: functional, organism-based; conditions: dose 3.512 10^-6M, time 21.0 day; in short: as §6
RBL-2H3 [26] = assay: Inhibition of mast cell degranulation in DNP-HSA antigen sensitized rat RBL-2H3 cells assessed as reduction in beta-hexoaminosidase release at 1 mM preincubated for 5 mins followed by DNP addition and measured after 1 hr by multiplate reader relative to control; assay type: functional; conditions: RBL-2H3, 1.083 h, time 65 min; in short: as §5

Row | half-life at 100 µM [1] [h] | half-life at 100 µM [2] [h] | half-life at 200 µM (Albumin [3]) [h] | solubility at 6 h [4] [µg/mL] | solubility at 6 h [5] [µg/mL] | solubility at 6 h [6] [µg/mL] | Activity [7] | Activity [8] | Compound | Activity (RBL-2H3 [9]) | inhibition (RBL-2H3 [11]) | further results
1 | > 24 | > 24 | 1 | 0.16 (≈ 0.278 µM) | 0.12 (≈ 0.208 µM) | < 0.1 | Active | Active | CCCCC(=O)O[C@]1(C(=O)COC(=O)CN=C=S)[C@@H](C)C[C@H]2[C@@H]3CCC4=CC(=O)C=C[C@]4(C)[C@@]3(F)[C@@H](O)C[C@@]21C | Toxic |  | 
2 | > 24 | > 24 | 1.4 | < 0.1 | 0.25 (≈ 0.439 µM) | 0.55 (≈ 0.965 µM) | ~ 2 uM | ~ 2 uM | C[C@]12C=CC(=O)C=C1CC[C@@H]1[C@@H]2[C@@H](O)C[C@@]2(C)[C@H]1C[C@H]1O[C@@H](C3CCCCC3)O[C@]12C(=O)COC(=O)CN=C=S | Non-Toxic | Active | inhibition (Mus musculus [12]): Dose-Dependent Effect; Activity (Mus musculus [13]): Active; Activity (Mus musculus [14]): inactive; Activity (Mus musculus [15]): inactive; Activity (Mus musculus [16]): inactive; Activity (Mus musculus [17]): Active; Activity (Mus musculus [18]): Active; Activity (Mus musculus [19]): Active; Activity (Mus musculus [20]): Active; Activity (Mus musculus [21]): Dose-Dependent Effect; Activity (Mus musculus [22]): Active; Activity (Mus musculus [23]): Active; Activity (Mus musculus [24]): Active; Activity (Mus musculus [25]): Active

The next lines start with the compound.

Row | Compound | half-life at 100 µM [1] [h] | half-life at 100 µM [2] [h] | half-life at 200 µM (Albumin [3]) [h] | solubility at 6 h [4] [µg/mL] | solubility at 6 h [5] [µg/mL] | solubility at 6 h [6] [µg/mL] | Activity [7] | Activity [8] | Activity (RBL-2H3 [9]) | inhibition (RBL-2H3 [11]) | further results
3 | C[C@]12C=CC(=O)C=C1CC[C@@H]1[C@@H]2C(=O)C[C@@]2(C)[C@H]1CC[C@]2(O)C(=O)COC(=O)CN=C=S | 18 | 0.2 |  | 16.1 (≈ 35.2 µM) | 15.9 (≈ 34.8 µM) | 5.26 (≈ 11.5 µM) | ~ 2 uM | ~ 2 uM | Non-Toxic | Active | remaining at 10 min, 200 µM (Albumin [10]): 19%
4 | O=C(O)c1cc(=O)c2c(OCC(O)COc3cccc4oc(C(=O)O)cc(=O)c34)cccc2o1 [CROMOLYN] |  |  |  |  |  |  |  |  |  |  | inhibition at 1000 µM (RBL-2H3 [26]): ~25%
5 | C[C@@H]1C[C@H]2[C@@H]3CCC4=CC(=O)C=C[C@]4(C)[C@@]3(F)[C@@H](O)C[C@]2(C)[C@@]1(O)C(=O)COC(=O)CN |  |  |  |  |  |  |  |  |  | Active | 
